# Compound activity: PubChem, several laboratories
# FXIa inh: factor XIa (human) inhibition | inhibition, % at 5 µM | purified FXIa, Boc-Glu-Ala-Arg-AMC fluorogenic substrate | AID 798 | P03951 | actives 0.14% (n = 220,000);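 active = inhibition of at least 40%; inactive = inhibition below 40%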;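 note: fluorescence of freed AMC excited at 355 nm; 0% = enzyme without compound and 100% = no enzyme blank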
# hK5 inh: blocks human kallikrein 5 protease activity. inhibition, % at 5 µM. Q9Y337. actives 0.59% (n = 210,000). recombinant hK5, fluorogenic AMC substrate cleavage;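 active = inhibition of 40% or more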;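 note: 0% = enzyme controls without compound and 100% = no-enzyme blanks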
# Target sequence (Q9Y337 67-293 limits assumed): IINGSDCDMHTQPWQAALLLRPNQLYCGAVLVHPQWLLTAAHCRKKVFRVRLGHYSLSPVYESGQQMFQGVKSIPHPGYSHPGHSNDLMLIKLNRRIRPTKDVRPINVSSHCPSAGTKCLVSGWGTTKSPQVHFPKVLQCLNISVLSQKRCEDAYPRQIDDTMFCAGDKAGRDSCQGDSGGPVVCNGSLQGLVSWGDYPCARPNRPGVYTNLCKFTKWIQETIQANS
# FXIIa inh: inhibitors of human coagulation factor XIIa | inhibition, % at 5 µM | purified FXIIa, Boc-QGR-AMC fluorogenic substrate, 2 h | P00748 | actives 0.3% (n = 220,000); in the data active = inhibition above about 40%;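 note: 0% = enzyme with no compound and 100% = blank without enzyme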
# Calpain2 inh: calpain II (pig) inhibition; AID 1236; inhibition, % at 16 µM; purified calpain II, fluorogenic peptide substrate, 30 min; actives 0.37% (n = 220,000);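 active = inhibition above about 50%, limit read from the data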
# Thrombin inh: thrombin (human) inhibition. AID 1046. actives 0.26% (n = 220,000). P00734. inhibition, % at 5 µM. alpha-thrombin, Boc-VPR-AMC fluorogenic substrate cleavage;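 active = inhibition at or above 40%; inactive = inhibition below 40%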;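 note: 0% = enzyme with no compound and 100% = wells without enzyme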
#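 Material: human alpha-thrombin protein; Also added: Boc-VPR-AMC substrate, 15 µM final; Timing: enzyme reaction carried out at room temperature; Signal: fluorescence, ex 355 nm, em 460 nm; Measure: % inhibition of thrombin; Controls: enzyme without compound as high, wells lacking enzyme as low.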
# * = called active by the depositor; i = inactive; nt = no result shown. In the library only some 1.4% were active in any assay of this set; here they are far more common.
SMILES,FXIa inh,hK5 inh,FXIIa inh,Calpain2 inh,Thrombin inh
CCOc1ccc(CSCCNC(=S)Nc2ccccc2)cc1,1.1,50.7*,-5.7,43.0,19.6
C(/C=C/c1ccccc1)=N/N1CCN(c2ccccc2)CC1,1.6,-2.4,18.7,-21.6,-1.4
CN(Cc1ccccc1)c1nc2c(c(=O)[nH]c(=O)n2C)n1CCCSc1ncccn1,41.9*,-17.5,51.6*,24.2,4.6
CC1CC(C)CN(S(=O)(=O)c2ccc(C(=O)N3CCN(c4ccccc4)CC3)cc2)C1 (configuration not stated),1.1,40.0*,5.4,6.8,4.0
Cc1ccc(C(=O)NC(=S)NCc2cccnc2)cc1C,-10.8,-6.8,1.5,-3.6,-25.7
CCOC(=O)N1CCN(C(=O)c2cnn3c(C)c(Cc4ccc(C)cc4)c(C)nc23)CC1,3.5,63.1*,21.4,-198.1,10.3
Cc1[nH]c2ccccc2c1CCN(Cc1cccnc1)C(=S)Nc1ccc(F)cc1,-1.2,-1.0,10.5,64.1*,-3.3
Cc1ccc(N=Cc2c(O)n(-c3ccc4c(c3)OCO4)c(=O)c3ccccc23)cc1,-2.9,2.3,43.4*,-29.0,1.3
Cn1cccc1Cc1nnc(SCC(=O)N2CCN(c3ccccc3)CC2)n1-c1ccc(F)cc1,8.9,13.5,21.2,-9.3,-1.0
Cc1cccc(-n2c(O)c(C=Nc3ccc(O)cc3)c3ccccc3c2=O)n1,0.5,-5.2,7.3,-2.3,0.6
CCC(=O)C1=C(N2CCCC2)CC(C)(C)CC1=O,2.8,47.4*,26.7,7.3,11.2
COc1ccc(-c2c(C)[nH]n3c(=O)c(Cc4ccccc4)c(C)nc23)cc1OC,-1.0,-2.9,10.8,-53.3,2.8
COc1ccc(Cn2cc3c(-c4ccc(F)cc4)nnc-3c3cc(OC)c(OC)cc32)cc1,7.0,0.0,14.0,-130.6,3.3
Cc1cc(NC(=O)COc2nnc(-c3ccccc3)c3ccccc23)no1,7.0,57.7*,23.1,16.5,12.8
CCOC(=O)C(=O)N(Nc1ccc(C)cc1)c1ccc(C)cc1,50.0*,33.6,24.3,5.6,10.5
COc1cc(C(=O)Nc2nnc(C(C)(C)C)s2)c([N+](=O)[O-])cc1OC,-2.8,-8.0,3.9,-0.4,-3.8
CCN(CCNS(=O)(=O)c1ccc2c(c1)oc(=O)n2C)c1ccccc1,-2.2,42.0*,5.7,16.7,-4.7
S=C(NCCCN1CCOCC1)Nc1ccc(Cl)cc1,-7.5,-9.7,0.6,17.1,-13.0
COc1cccc(/C(O)=C2/C(=O)C(=O)N(CCCN3CCOCC3)C2c2ccncc2)c1 (configuration not stated),-3.2,117.1*,-4.3,13.5,0.9
C=CCOc1ccccc1CNCCc1ccc(S(N)(=O)=O)cc1,-6.7,-6.2,1.8,-3.5,-8.7
CCCCOc1nc2ccccc2nc1C(C#N)S(=O)(=O)c1ccccc1 (configuration not stated),-6.3,2.5,9.3,-37.8,-1.6
Cc1ccccc1CN1CCc2c(OCC(=O)N3CCCc4ccccc43)cccc2C1=O,13.4,53.3*,9.3,44.4,0.7
COc1ccc2nc3ccccc3nc2c1N,28.8,19.4,43.5*,31.5,14.6
O=C(NCCc1csc(-c2cccnc2)n1)c1ccc(Br)o1,-0.8,33.7,6.7,99.0*,9.4
Cc1cc(C)n(-c2nnc(C)n2/N=C/c2ccco2)n1,9.2,-3.5,16.2,-10.9,1.1
SMILES,FXIa inh,hK5 inh,FXIIa inh,Calpain2 inh,Thrombin inh
COC(=O)CNC(c1ccccc1)c1cc(C)ccc1NS(=O)(=O)c1ccc(C)cc1 (configuration not stated),13.0,-12.7,10.3,-7.0,1.0
C/C(=N\NC(=O)c1ccccc1C)c1cccc([N+](=O)[O-])c1,-10.8,-18.7,5.6,-7.8,3.1
CCNC(=S)N1CCC(NC(=O)c2ccco2)CC1,-0.9,-2.0,5.0,-10.3,2.4
O=C(COC(=O)c1c2ccccc2cc2ccccc12)Nc1ncc(C(F)(F)F)cc1Cl,15.1,59.4*,0.5,-52.1,8.0
CCc1nnc(NC(=O)CCC(=O)N2CCN(C3CCCCC3)CC2)s1,7.6,3.5,14.8,-27.7,-1.2
Cc1ccc(NC2c3ncccc3C(=O)N2c2ccccc2C)cc1C (configuration not stated),-1.4,46.7*,13.3,20.0,4.5
O=C(CCCN1C(=O)c2ccccc2C1=O)N1CCCCC1,0.9,-11.2,5.2,10.9,-2.5
CC(=O)N/N=C/C1=CCC2CC1C2(C)C (configuration not stated),-4.5,0.4,6.4,17.4,-7.4
COc1ccccc1NC(=O)/C(=C/c1cccs1)NC(=O)c1ccco1,2.3,-2.3,0.8,54.9*,-12.4
O=C(N/N=C/C(Cl)=C\c1ccccc1)c1cnccn1,7.1,56.3*,17.9,9.8,17.0
C=CCNc1nc(NC(C)(C)CO)nc(OCC)n1,-4.2,-4.2,7.9,-7.6,-2.8
Cc1ccc(-c2nc(CS(=O)(=O)CC(=O)N3CCc4ccccc4C3)c(C)o2)cc1,35.6,-0.6,50.9*,13.4,-8.0
CC(=O)n1nc(-c2ccccc2)nc1NCc1cccs1,-4.5,-2.6,2.6,-6.2,97.0*
CC(C)CC(NC(=O)c1ccccc1NC(=O)c1ccccc1)C(=O)O (configuration not stated),-4.4,-11.3,2.3,-11.7,1.3
CCOC(=O)CNc1nc(Cl)c(C#N)s1,-0.9,-2.5,7.2,6.7,-5.5
O=c1c(C(c2ccccc2)c2c(O)sc3ccccc3c2=O)c(O)sc2ccccc12,-9.0,0.5,3.1,51.5*,-3.9
Cc1ccc2c(CC(=O)Nc3cccc(S(=O)(=O)N4CCOCC4)c3)coc2c1,-2.3,-2.2,5.2,50.5*,8.7
O=C(COC(=O)C12CC3CC(CC(O)(C3)C1)C2)NCCc1ccc(Cl)cc1,-2.5,0.2,8.3,-23.5,100.5*
CCC(=O)Nc1ccc(NC(=O)CSc2nnnn2CC)cc1C,11.1,72.5*,13.8,-0.8,27.0
CC(C)CCN(C(=O)Nc1ccccc1)C(C)c1cccs1 (configuration not stated),-0.3,-9.4,3.2,50.9*,-8.8
C=CCNc1ncnc2c1cnn2-c1ccc(C)cc1C,-4.8,-7.6,3.0,7.1,-3.0
Cc1cc(F)ccc1S(=O)(=O)Nc1ncnc2sc3c(c12)CCC3,41.1*,11.2,23.3,-43.8,1.6
CC(NC(=O)c1ccc(C(C)(C)C)cc1)C(=O)O (configuration not stated),-12.2,-26.4,-13.1,10.4,3.4
COc1ccc(CNc2nc(-c3ccccc3)nn2C(=O)c2cccs2)cc1,-1.8,-3.2,4.3,-17.8,-7.5
O=Cc1cn(-c2ccc(F)cc2)c2ccccc12,18.1,42.1*,13.6,24.2,21.0
CCOC(=O)C1CCCN(C(=O)C(C)Oc2ccc(Cl)cc2Cl)C1 (configuration not stated),3.5,-21.8,5.5,1.7,-6.2
O=C(Nc1ccc(NC(=O)C2CCCCC2)cn1)c1ccco1,-9.7,-9.9,7.6,13.1,-16.5
O=C1CC(c2cccs2)c2cc3c(cc2N1)OCO3 (configuration not stated),1.2,46.3*,16.6,-2.6,-0.4
C=CCNC(=O)C(C#N)c1nc2ccccc2nc1N1CCN(Cc2ccccc2)CC1 (configuration not stated),15.7,35.2,23.5,-83.2,104.3*
Cc1ccc(S(=O)(=O)Nc2ccc(S(=O)(=O)Nc3cc(C)nc(C)n3)cc2)cc1,1.3,-1.1,7.8,-6.0,nt
